Laboratory results reported in ChEMBL document CHEMBL2046381, “Defining the mechanism of action and enzymatic selectivity of psammaplin A against its epigenetic targets” (J Med Chem, 2012).
Activity calls are given as the source filed them. The rule behind the calls is not given here.

Legend:
Histone deacetylase 1 = Histone deacetylase 1 (Homo sapiens, UniProt Q13547); assay: Inhibition of HDAC1 in human MCF7 cells assessed as up-regulation of acetylated histone H3 protein level at 5 uM after 24 hrs by Western blot analysis; assay type: cell-based
Histone deacetylase 1, sequence (Q13547 whole entry): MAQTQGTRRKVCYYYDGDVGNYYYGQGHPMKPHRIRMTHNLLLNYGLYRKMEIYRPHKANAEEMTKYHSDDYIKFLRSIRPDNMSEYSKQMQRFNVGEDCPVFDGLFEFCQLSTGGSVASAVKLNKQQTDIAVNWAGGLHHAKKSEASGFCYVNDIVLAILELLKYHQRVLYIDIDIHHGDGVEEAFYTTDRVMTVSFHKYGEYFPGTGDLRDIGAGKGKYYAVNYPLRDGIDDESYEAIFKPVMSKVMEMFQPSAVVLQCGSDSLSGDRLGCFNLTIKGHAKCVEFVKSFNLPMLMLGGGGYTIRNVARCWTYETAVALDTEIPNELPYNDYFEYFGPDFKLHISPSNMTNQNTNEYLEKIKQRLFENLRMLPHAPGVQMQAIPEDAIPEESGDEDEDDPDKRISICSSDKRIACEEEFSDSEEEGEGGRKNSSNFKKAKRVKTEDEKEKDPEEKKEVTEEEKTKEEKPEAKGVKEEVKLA
Procedure, shortened: (§1)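 MCF7 cells (5 × 10^6 per T75 flask) treated 24 h, harvested by trypsinization, lysed in RIPA on ice; 50 μg total protein resolved on 12% SDS-PAGE, transferred to nitrocellulose and probed for histone, acetylated histone, tubulin, acetylated tubulin, p21 and actin. Untreated cells as negative control.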

MCF7 [1] = assay: Inhibition of Class 1 histone deacetylase in human MCF7 cells assessed as up-regulation of p21 protein level at 5 uM after 24 hrs by Western blot analysis; assay type: cell-based; procedure, shortened: as §1
Bacteria [2] = assay: Inhibition of bacterial DNA cytosine-C5 methyltransferase, M.SssI at 5 uM
Procedure, shortened: (§2)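 One unit M.SssI with 1 μg bacteriophage λ DNA in NEBuffer2 (pH 7.9, 1 mM DTT) plus 160 μM SAM, ±inhibitor, 2 h at 37 °C; heat-inactivated 65 °C 20 min. Methylation read by BstUI digestion (10 units, 1 h 60 °C) and 1.5% agarose gel electrophoresis; run four times with positive and negative controls.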

[3] = target: DNA (cytosine-5)-methyltransferase 1 (Homo sapiens, UniProt P26358); assay: Inhibition of semi-purified DNMT1
DNA (cytosine-5)-methyltransferase 1, sequence (P26358 whole entry): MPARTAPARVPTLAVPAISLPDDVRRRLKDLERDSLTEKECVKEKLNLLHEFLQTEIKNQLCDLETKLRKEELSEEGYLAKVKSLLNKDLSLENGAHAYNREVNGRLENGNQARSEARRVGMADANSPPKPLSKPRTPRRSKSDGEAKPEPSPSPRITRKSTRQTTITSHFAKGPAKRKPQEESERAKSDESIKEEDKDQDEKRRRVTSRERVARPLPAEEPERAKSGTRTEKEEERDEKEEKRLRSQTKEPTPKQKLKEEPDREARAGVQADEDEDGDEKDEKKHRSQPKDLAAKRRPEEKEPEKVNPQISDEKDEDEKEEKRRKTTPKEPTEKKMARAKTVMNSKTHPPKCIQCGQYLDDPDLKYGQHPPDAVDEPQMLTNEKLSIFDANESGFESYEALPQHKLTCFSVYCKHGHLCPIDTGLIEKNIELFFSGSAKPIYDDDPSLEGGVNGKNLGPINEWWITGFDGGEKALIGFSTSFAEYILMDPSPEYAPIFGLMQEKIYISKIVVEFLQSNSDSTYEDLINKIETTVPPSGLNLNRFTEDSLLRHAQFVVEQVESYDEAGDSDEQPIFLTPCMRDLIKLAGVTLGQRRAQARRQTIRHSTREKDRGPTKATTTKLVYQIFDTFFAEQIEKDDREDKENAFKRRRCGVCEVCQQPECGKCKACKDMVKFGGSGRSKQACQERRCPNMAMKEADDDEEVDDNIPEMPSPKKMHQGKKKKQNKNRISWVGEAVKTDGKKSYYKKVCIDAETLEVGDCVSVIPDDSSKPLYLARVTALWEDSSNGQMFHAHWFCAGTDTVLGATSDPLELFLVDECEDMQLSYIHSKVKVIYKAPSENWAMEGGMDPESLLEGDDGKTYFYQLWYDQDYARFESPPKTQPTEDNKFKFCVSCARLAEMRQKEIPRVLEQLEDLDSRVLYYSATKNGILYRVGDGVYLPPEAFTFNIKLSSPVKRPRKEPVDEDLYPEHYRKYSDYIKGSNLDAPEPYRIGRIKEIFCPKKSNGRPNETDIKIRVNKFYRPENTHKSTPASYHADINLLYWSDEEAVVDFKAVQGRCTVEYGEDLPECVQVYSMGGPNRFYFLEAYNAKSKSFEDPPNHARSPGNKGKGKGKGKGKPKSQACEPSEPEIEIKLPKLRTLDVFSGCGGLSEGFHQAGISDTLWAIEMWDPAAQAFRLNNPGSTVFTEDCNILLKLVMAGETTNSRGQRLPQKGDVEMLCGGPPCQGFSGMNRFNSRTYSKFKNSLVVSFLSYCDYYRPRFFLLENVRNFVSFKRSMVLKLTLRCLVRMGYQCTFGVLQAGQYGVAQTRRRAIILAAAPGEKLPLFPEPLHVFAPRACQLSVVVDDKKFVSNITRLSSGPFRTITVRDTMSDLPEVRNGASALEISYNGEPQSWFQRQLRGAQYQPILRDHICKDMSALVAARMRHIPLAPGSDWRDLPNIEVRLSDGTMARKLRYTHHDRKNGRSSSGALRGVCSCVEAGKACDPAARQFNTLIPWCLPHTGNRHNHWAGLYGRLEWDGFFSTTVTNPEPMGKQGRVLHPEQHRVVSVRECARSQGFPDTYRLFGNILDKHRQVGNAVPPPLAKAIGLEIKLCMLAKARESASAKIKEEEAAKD

[4] = Growth inhibition of human WI38 cells after 96 hrs by sulphorhodamine B assay; assay type: cell-based; details: WI-38 cells
Procedure, shortened: (§3)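 SRB growth assay; MCF7 and WI38 seeded 4000 cells/well, A549 2000 cells/well, attached overnight, then exposed to freshly made drug solutions (0.1 to 50 μM) for 96 h. Fixed with cold 10% TCA, stained with 0.4% SRB; absorbance at 540 nm as percent of untreated control, IC50 from mean absorbance.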

A549 = assay: Growth inhibition of human A549 cells after 96 hrs by sulphorhodamine B assay; assay type: functional; details: A549, 96 h; procedure, shortened: as §3
Bacteria [5] = assay: Inhibition of bacterial DNA cytosine-C5 methyltransferase, M.SssI at 50 uM; procedure, shortened: as §2
[6] = Inhibition of HDAC in cell extract based assay
[7] = target: T1, Protein deacetylase HDAC6 (Homo sapiens) (UniProt Q9UBN7); assay: Inhibition of HDAC6 in human MCF7 cells assessed as change in tubulin acetylation level at 5 uM after 24 hrs by Western blot analysis; assay type: cell-based; procedure, shortened: as §1
T1 sequence (whole entry): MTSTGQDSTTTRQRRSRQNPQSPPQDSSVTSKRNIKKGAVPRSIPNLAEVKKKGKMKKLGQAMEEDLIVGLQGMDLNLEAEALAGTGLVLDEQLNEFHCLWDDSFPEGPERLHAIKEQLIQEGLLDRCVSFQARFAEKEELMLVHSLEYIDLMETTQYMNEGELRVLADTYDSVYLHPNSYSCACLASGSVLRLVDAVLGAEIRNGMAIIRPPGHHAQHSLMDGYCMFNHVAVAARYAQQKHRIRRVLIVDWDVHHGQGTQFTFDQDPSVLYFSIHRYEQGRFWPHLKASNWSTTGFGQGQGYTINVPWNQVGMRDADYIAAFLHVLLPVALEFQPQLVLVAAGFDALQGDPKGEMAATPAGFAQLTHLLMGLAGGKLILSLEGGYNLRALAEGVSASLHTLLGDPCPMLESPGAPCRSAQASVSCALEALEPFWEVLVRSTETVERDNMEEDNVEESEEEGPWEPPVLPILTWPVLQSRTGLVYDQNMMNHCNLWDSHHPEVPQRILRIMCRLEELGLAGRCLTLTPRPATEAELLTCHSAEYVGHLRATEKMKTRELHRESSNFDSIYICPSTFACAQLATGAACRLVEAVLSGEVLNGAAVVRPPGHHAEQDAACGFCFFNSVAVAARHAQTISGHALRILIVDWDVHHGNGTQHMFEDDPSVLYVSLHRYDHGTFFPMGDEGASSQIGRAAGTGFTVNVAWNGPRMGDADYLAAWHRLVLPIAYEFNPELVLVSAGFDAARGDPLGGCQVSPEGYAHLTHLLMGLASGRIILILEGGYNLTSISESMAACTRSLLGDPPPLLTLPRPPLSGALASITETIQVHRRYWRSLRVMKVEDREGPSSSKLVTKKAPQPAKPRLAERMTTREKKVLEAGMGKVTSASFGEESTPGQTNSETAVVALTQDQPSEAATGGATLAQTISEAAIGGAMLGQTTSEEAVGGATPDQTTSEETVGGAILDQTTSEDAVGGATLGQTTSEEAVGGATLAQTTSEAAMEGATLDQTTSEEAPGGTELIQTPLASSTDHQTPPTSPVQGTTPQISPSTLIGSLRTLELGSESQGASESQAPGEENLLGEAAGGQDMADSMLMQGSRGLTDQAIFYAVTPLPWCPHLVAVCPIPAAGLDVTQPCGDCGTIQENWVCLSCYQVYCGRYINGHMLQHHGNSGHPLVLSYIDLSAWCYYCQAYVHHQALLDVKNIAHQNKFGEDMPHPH

MCF7 [8] = assay: Growth inhibition of human MCF7 cells after 96 hrs by sulphorhodamine B assay; assay type: functional; details: MCF7, 96 h; procedure, shortened: as §3

inhibition (Histone deacetylase 1): Active | inhibition (Bacteria [2]): Active | IC50 [3]: 18.6 nM | GI50 (A549): 7500 nM | inhibition (Bacteria [5]): Active | IC50 [6]: 4.2 nM | inhibition [7]: inactive | GI50 (MCF7 [8]): 1270 nM
SMILES: O=C(NCCSSCCNC(=O)/C(Cc1ccc(O)c(Br)c1)=N/O)/C(Cc1ccc(O)c(Br)c1)=N/O [PSAMMAPLIN A]
inhibition (MCF7 [1]): Active | GI50 at 96 h [4]: 3440 nM
